Mdm2 ligase inh: MDM2-luciferase reporter signal enhancers, primary screen, MDM2 E3 ligase inhibitor project, cell-based, luminescence, 1536-well; cell-based MDM2 ubiquitination luciferase reporter, 2 h; 0 = plate control, 100 = twice control, blank-subtracted; signal enhancement, % at 5 µM; 210,000 compounds, 0.11% hits;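 active = signal enhancement of 30% or more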;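 note: luminescence tracks abundance of the self-degrading MDM2-luciferase fusion protein; higher signal means inhibition of MDM2 E3 ligase activity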
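System: stable MDM2–luciferase fusion reporter cells / Input: 2000 cells seeded into each well / Schedule: 4 h settle plus 2 h compound, 37 °C / Compound: single-point 5 µM / Buffer or medium: cells held in DMEM / Benchmarks: control and blank well means / Evaluation: percent signal gain over controls, blank-subtracted / Measured by: luciferase luminescence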
Lmaj promast: Leishmania major promastigote growth inhibition, primary screen; Leishmania major promastigotes, resazurin fluorescence viability; inhibition, % at 10 µM; 200,000 compounds, 9% hits; in the data active = inhibition above about 50%;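 note: promastigotes grown with compound for 44 hours at 28 °C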
S1P3 antagonist: S1P3 receptor antagonists, primary screen, cell-based | Sphingosine 1-phosphate receptor 3 (Homo sapiens), Q99500 | CHO S1P3 NFAT-BLA reporter, FRET fluorescence, antagonist mode | inhibition, % at 4.98 µM | 170,000 compounds, 0.27% hits;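 active = inhibition above the plate cutoff, the mean inhibition of test wells on that plate plus 3 SD, cut at about 28% in these data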;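 note: cells challenged with S1P at its EC80 of 0.8 µM; blue over green emission ratio from cleaved BLA substrate after 4 h stimulation; 0% = S1P-stimulated wells and 100% = unstimulated DMSO-only wells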
S1P4 ag: S1P4 receptor agonists, primary screen, cell-based | Sphingosine 1-phosphate receptor 4 (Homo sapiens), O95977 | S1P4-expressing cell line, agonist reporter assay | activation, % at 4.98 µM | 220,000 compounds, 0.35% hits; in the data active = activation above about 11%;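 note: 0% = DMSO vehicle and 100% = reference agonist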
Target sequence (O95977 whole entry, looked up): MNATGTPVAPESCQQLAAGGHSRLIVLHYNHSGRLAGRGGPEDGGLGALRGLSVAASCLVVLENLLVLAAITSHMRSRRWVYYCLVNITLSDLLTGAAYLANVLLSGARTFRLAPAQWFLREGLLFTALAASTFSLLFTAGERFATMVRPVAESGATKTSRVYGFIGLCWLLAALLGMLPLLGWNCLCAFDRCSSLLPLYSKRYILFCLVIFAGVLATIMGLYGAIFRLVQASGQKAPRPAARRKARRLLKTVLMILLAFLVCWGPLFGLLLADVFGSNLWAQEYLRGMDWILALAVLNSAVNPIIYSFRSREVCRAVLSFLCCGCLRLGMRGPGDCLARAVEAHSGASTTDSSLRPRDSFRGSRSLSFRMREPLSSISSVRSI
S1P4 antag: S1P4 receptor antagonists, primary screen, cell-based | Sphingosine 1-phosphate receptor 4 (Homo sapiens), O95977 | S1P4-expressing cells, antagonist mode, reporter read-out | inhibition, % at 4.98 µM | 220,000 compounds, 0.26% hits | AID 1510, 2009; in the data active = inhibition above about 29%;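 note: 0% = wells stimulated with agonist and 100% = vehicle wells without agonist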
Numbers without * were called inactive. Only a selection was taken, and hits are over-represented in it overall.

For CCN(CC)S(=O)(=O)c1ccc(N2CCN(S(=O)(=O)c3ccc4c(c3)OCCO4)CC2)nc1 the results were Mdm2 ligase inh -8, Lmaj promast 79*, S1P4 ag -1 and S1P4 antag 2.
OCC1(Cc2ccccc2)CCN(Cc2ccccn2)CC1 was read as Mdm2 ligase inh 15, Lmaj promast -4, S1P3 antagonist 0, S1P4 ag 0 and S1P4 antag -3.
Screening Cc1cccc(OCC(=O)Nc2ccc3c(c2)OCO3)c1C returned Mdm2 ligase inh -4, Lmaj promast 73*, S1P3 antagonist 18, S1P4 ag 0 and S1P4 antag -5.
`Cc1ccccc1-c1nc(CN2CCC(C(=O)O)CC2)c(C)o1` gave Mdm2 ligase inh -12, Lmaj promast -6, S1P3 antagonist 7, S1P4 ag 1 and S1P4 antag -1.
`COc1ccc(NC(=O)N2CCCC(c3nc(-c4ccc(C(C)C)cc4)no3)C2)cc1` (stereo unspecified) gave Mdm2 ligase inh -5, Lmaj promast 12, S1P3 antagonist 13, S1P4 ag -2 and S1P4 antag -2.
Screening Cc1c(Cl)cccc1NC(=O)CCCn1nc([N+](=O)[O-])cc1C returned Mdm2 ligase inh -12, Lmaj promast -5, S1P3 antagonist -13, S1P4 ag 1 and S1P4 antag -6.
For CC(C)c1nc(-c2c(N)n(C)c(=O)n(C)c2=O)sc1C(=O)C(C)(C)C the results were Mdm2 ligase inh -11, Lmaj promast 0, S1P3 antagonist 5, S1P4 ag 0 and S1P4 antag -5.
For CCCCSc1cnn(-c2ccccc2)c(=O)c1SCCCC the results were Mdm2 ligase inh -2, Lmaj promast 79*, S1P4 ag 2 and S1P4 antag -2.
Cc1ccc(-n2c(O)c(C=Nc3cc(C)on3)c3ccccc3c2=O)c(C)c1 was read as Mdm2 ligase inh 6, Lmaj promast 12, S1P3 antagonist 11, S1P4 ag 3 and S1P4 antag -24.
For COc1cc(C(=O)Nc2nc(-c3ccc(F)cc3)cs2)ccc1OCC(=O)N1CCOCC1 the results were Mdm2 ligase inh -9, Lmaj promast 96*, S1P3 antagonist -3, S1P4 ag 0 and S1P4 antag -8.
Screening COc1ccc(CC(=O)Nc2cccc(SC)c2)cc1 returned Mdm2 ligase inh 3, Lmaj promast 0, S1P3 antagonist 1, S1P4 ag 3 and S1P4 antag -8.
`N#Cc1cc([N+](=O)[O-])ccc1NCCN1CCOCC1` gave Mdm2 ligase inh -2, Lmaj promast -2, S1P3 antagonist -9, S1P4 ag 1 and S1P4 antag 0.
Cc1ccc(CN2CCN(/N=C/c3cccs3)CC2)cc1 was read as Mdm2 ligase inh 5, Lmaj promast -3, S1P3 antagonist 0, S1P4 ag 0 and S1P4 antag 0.
CCOc1ccc2c(c1)C(N(CCN1CCOCC1)C(=S)Nc1ccccc1OC)CC(C)(C)O2 (stereo unspecified) was read as Mdm2 ligase inh -1, Lmaj promast 59*, S1P3 antagonist -28, S1P4 ag -2 and S1P4 antag 3.
O=C(O)c1cnn(-c2ccccc2)c1-n1cccc1 was read as Mdm2 ligase inh -14, Lmaj promast -5, S1P3 antagonist -19, S1P4 ag -2 and S1P4 antag -14.
Screening COC(=O)CN(c1ccc(F)cc1)S(=O)(=O)c1ccc2c(c1)OCCO2 returned Mdm2 ligase inh -17, Lmaj promast -2, S1P3 antagonist 15, S1P4 ag 1 and S1P4 antag -5.
Cc1noc(C)c1CSc1nc2ccccc2n1CCc1ccccc1 was read as Mdm2 ligase inh 0, Lmaj promast 8, S1P3 antagonist 24, S1P4 ag -1 and S1P4 antag 6.
Nc1cccc(C(=O)O)c1 was read as Lmaj promast -6, S1P3 antagonist -8, S1P4 ag 3 and S1P4 antag -16.
`O=C(Nc1cccc(-n2cnnn2)c1)c1ccco1` gave Mdm2 ligase inh -13, Lmaj promast 95*, S1P3 antagonist -33, S1P4 ag 1 and S1P4 antag -22.
For C=CCNC(=S)N/N=C(\C)c1ccccn1 the results were Mdm2 ligase inh -49, Lmaj promast 100*, S1P4 ag -5 and S1P4 antag 16.
Screening CCOC(=O)C1CCN(C(=S)Nc2ccc(CC)cc2)CC1 returned Mdm2 ligase inh -8, Lmaj promast -5, S1P3 antagonist -5, S1P4 ag 0 and S1P4 antag 7.
Screening CCn1c2ccccc2c2cc(N)ccc21 returned Mdm2 ligase inh 5, Lmaj promast 78*, S1P3 antagonist 3, S1P4 ag 1 and S1P4 antag 3.
C=CCn1c(SCC(=O)NCc2ccccc2)nnc1C1CCCCC1 was read as Mdm2 ligase inh -1, Lmaj promast 78*, S1P4 ag 0 and S1P4 antag 3.
Screening CNC(=O)NC(=O)COC(=O)c1ccccc1OCc1ccccc1 returned Mdm2 ligase inh -4, Lmaj promast -3, S1P3 antagonist 12, S1P4 ag 0 and S1P4 antag -6.
For C=CCNCCOCCOc1ccc(C)cc1Br the results were Mdm2 ligase inh -1, Lmaj promast 99*, S1P3 antagonist -9, S1P4 ag 0 and S1P4 antag -5.
`Cc1ccc(C)c(S(=O)(=O)Nc2ccc(O)c(Sc3ncn[nH]3)c2)c1` gave Mdm2 ligase inh 0, S1P3 antagonist -13, S1P4 ag 1 and S1P4 antag 4.
`CCn1cc(C(=O)N=c2sc3ccccc3n2C)c(=O)c2ccc(C)nc21` gave Lmaj promast 89*, S1P3 antagonist 9, S1P4 ag 0 and S1P4 antag 12.
Screening COCc1cc(SC2CCCCC2)nc(C)n1 returned Mdm2 ligase inh -4, Lmaj promast -5, S1P3 antagonist -7, S1P4 ag 1 and S1P4 antag 11.
Screening COc1ccc(NC(=O)Nc2ccc(F)c(Cl)c2)cc1 returned Mdm2 ligase inh 17, Lmaj promast -3, S1P3 antagonist 6, S1P4 ag 1 and S1P4 antag 2.
For CC1N(C)c2cc(NC(=O)c3cccs3)c(P(=O)(Nc3ccc([N+](=O)[O-])cc3)N3CCOCC3)cc2C1(C)C (stereo unspecified) the results were Mdm2 ligase inh -21, Lmaj promast 59*, S1P3 antagonist 11, S1P4 ag 0 and S1P4 antag -4.
Screening Cc1ccccc1NC(=O)c1ccc(CN2CCC(Cc3ccccc3)CC2)cc1 returned Mdm2 ligase inh 7, Lmaj promast 53*, S1P4 ag -2 and S1P4 antag -8.

High-throughput results deposited in PubChem by several laboratories.
